Here are results for 21 molecules from ChEMBL document CHEMBL3870359, “Design and Synthesis of Novel Meta-Linked Phenylglycine Macrocyclic FVIIa Inhibitors” (ACS Med Chem Lett, 2017).

Data set [1] in a line: Half life in rat liver microsomes. The class given is ADME.
Data set [2] in a line: Half life in human liver microsomes. The class given is ADME.
Data set [3] addresses T1, Coagulation factor VII/tissue factor (Homo sapiens, UniProt P08709). As to the kind of experiment: Inhibition of recombinant human factor-7a/TF using S2288 as substrate measured after 60 mins at 25 degC. Type of data set: protein-complex assay. The procedure, abridged:
(§1)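 Ki determined against recombinant human TF/FVIIa enzyme, each value averaged from two experiments. The assay was first run at 25 °C and later moved to 37 °C to better approximate physiological conditions.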

A short description of data set [4]: Oral bioavailability in rat. Conditions: in vivo. Type of data set: ADME, organism-based.
Data set [5] in a line: Permeability of the compound at pH 7.4 by PAMPA. Type of data set: ADME. The conditions noted are these: read-out: permeability.
The target in data set [6] is T1, Coagulation factor VII/tissue factor. The data set can be described thus: Inhibition of recombinant human factor-7a/TF using S2288 as substrate measured after 60 mins at 37 degC. The class given is protein-complex assay. The procedure, abridged:
as §1

Data set [7] can be described thus: Anticoagulant activity in factor 7 deficient human plasma assessed as concentration required for prolongation of prothrombin time. The class given is functional. The procedure, abridged: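 Clotting (prothrombin time) assay in FVII-deficient human plasma. Read-out is the compound concentration that prolongs clotting time 2-fold (EC2X, μM).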
Data set [8] is described as follows: Permeability of the compound at pH 5.5 by PAMPA. Type of data set: ADME. The conditions noted are these: read-out: permeability.
For data set [9], the target named is Vitamin K-dependent protein C (Homo sapiens, UniProt P04070). The data set can be described thus: Inhibition of activated protein C (unknown origin).
The target in the next data set is Kallikrein-1 (Homo sapiens, UniProt P06870). The data set can be described thus: Inhibition of tissue Kallikrein-1 (unknown origin).
Chain of Kallikrein-1 (P06870 whole entry): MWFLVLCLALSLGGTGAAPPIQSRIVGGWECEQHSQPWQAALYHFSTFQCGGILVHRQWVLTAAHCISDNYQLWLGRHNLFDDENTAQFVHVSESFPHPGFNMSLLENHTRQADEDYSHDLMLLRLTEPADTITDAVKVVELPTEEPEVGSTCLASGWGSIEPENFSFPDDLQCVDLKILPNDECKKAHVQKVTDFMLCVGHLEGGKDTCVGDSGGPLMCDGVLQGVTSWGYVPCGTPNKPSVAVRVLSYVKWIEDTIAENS

Chain of Vitamin K-dependent protein C (P04070 43-197 limits assumed): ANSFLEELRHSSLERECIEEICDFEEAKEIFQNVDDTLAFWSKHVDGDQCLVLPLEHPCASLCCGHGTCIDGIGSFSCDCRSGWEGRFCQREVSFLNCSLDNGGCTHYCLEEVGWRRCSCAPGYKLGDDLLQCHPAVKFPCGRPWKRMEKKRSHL
Chain of Vitamin K-dependent protein C (P04070 212-461 limits assumed): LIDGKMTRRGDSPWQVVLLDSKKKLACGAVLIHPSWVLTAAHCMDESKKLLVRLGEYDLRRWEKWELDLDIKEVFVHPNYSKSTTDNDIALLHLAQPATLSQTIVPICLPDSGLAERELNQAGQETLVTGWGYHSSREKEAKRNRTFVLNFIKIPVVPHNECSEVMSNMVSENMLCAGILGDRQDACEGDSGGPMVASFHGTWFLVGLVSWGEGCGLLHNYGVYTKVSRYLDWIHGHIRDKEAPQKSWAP
T1 sequence (P08709 61-212 limits assumed): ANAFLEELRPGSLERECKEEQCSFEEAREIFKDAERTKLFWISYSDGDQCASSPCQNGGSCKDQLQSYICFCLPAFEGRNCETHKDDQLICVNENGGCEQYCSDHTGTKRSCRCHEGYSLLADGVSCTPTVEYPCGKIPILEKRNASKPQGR
T1 sequence (P08709 213-466 limits assumed): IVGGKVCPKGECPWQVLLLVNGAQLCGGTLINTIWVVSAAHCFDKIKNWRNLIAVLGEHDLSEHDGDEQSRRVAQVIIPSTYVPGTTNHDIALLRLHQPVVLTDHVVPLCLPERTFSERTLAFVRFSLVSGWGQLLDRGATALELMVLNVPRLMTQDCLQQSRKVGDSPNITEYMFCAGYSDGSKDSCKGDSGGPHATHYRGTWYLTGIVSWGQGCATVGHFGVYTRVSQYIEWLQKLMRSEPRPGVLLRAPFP
T1 sequence (P13726 33-295 partner limits assumed): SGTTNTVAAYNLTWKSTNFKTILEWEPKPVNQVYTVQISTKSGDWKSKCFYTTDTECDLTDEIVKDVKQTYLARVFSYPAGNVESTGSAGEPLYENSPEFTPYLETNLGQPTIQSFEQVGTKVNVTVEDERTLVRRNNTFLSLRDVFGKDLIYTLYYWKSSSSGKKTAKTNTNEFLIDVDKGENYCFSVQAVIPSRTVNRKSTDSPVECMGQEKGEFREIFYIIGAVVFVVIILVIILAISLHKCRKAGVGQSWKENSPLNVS

As for `CN1CCc2cccc(c2)[C@@H](Nc2ccc3c(N)ncc(F)c3c2)C(=O)N(C)Cc2cc(ccc2S(=O)(=O)C2CC2)NC1=O`, the half-life in [1] worked out at 6 min; in data set [2], 5 min. Moreover, the Ki stood at 14 nM in [3] and 200 nM in data set [6]. Also, in [4] (BLD = below limit of detection), the F entry is on record as “Bld”. In data set [5], the Papp was 22 ×10⁻⁶ cm/s.
Consider `CN1Cc2cc(ccc2S(=O)(=O)C2CC2)NC(=O)N(Cc2ccccc2)CCc2cccc(c2)[C@@H](Nc2ccc3c(N)ncc(F)c3c2)C1=O`, for which, in [3], the Ki came to 80 nM.
`COc1c(F)cc2cc1CCC(=O)Nc1ccc(S(=O)(=O)C3CC3)c(c1)CN(C)C(=O)[C@@H]2Nc1ccc2c(N)ncc(F)c2c1`: the half-life in data set [1] worked out at 8 min; in data set [2], 14 min. The 2PT in [7] came to 41 µM. Further, in [6], the Ki is 410 nM.
As to `COc1ccc2cc1CCC(=O)Nc1ccc(S(=O)(=O)C3CC3)c(c1)CN(C)C(=O)[C@@H]2Nc1ccc2c(N)ncc(F)c2c1`, the values for the half-life in data set [1] and in data set [2] were 16 min and 14 min, respectively. Moreover, the 2PT in data set [7] worked out at 11 µM. The values for the Papp in data set [5] and in data set [8] were 54 ×10⁻⁶ cm/s and 35 ×10⁻⁶ cm/s, respectively. Moreover, the Ki in data set [6] came to 18 nM.
In the case of `CN1Cc2cc(ccc2S(=O)(=O)C2CC2)NC(=O)CCc2cc(ccc2F)[C@@H](Nc2ccc3c(N)ncc(F)c3c2)C1=O`, in data set [7], the 2PT came out at 26 µM. For the same molecule, the Ki in [6] worked out at 210 nM.
Turning to `CN1CCc2cccc(c2)[C@@H](Nc2ccc3c(N)nccc3c2)C(=O)N(C)Cc2cc(ccc2S(=O)(=O)C2CC2)NC1=O`, in data set [6], the Ki amounted to 6.3 nM.
As for `COc1cc2cc(c1)[C@@H](Nc1ccc3c(N)ncc(F)c3c1)C(=O)N(C)Cc1cc(ccc1S(=O)(=O)C1CC1)NC(=O)CC2`, the half-life stood at 46 min in [1] and 15 min in data set [2]. The 2PT in [7] stood at 14 µM. For the same molecule, the Papp stood at 29 ×10⁻⁶ cm/s in data set [5] and 1.5 ×10⁻⁶ cm/s in [8]. In addition, the Ki in data set [6] is 290 nM.
Take `C[C@H]1CC(=O)Nc2ccc(S(=O)(=O)C3CC3)c(c2)CN(C)C(=O)[C@H](Nc2ccc3c(N)ncc(F)c3c2)c2ccc(OCC(F)F)c1c2`: the half-life in data set [1] came to 74 min; in data set [2], 14 min. Besides, in [7], the 2PT came to 23 µM. In addition, the Ki in data set [9] was 5700 nM; on Kallikrein-1, 23 nM; in data set [6], 67 nM.
As to `CN1Cc2cc(ccc2S(=O)(=O)C2CC2)NC(=O)CCc2cccc(c2)[C@@H](Nc2ccc3c(N)ncc(F)c3c2)C1=O`, the half-life in [1] is 33 min; in data set [2], 13 min. Also, the 2PT in data set [7] was determined as 10 µM. The molecule further had a bioavailability in data set [4] of 3.7%. Further, the Papp in [5] turned out to be 12 ×10⁻⁶ cm/s; in [8] it was 6.7 ×10⁻⁶ cm/s. The Ki in [6] was found to be 260 nM.
As to `CN1Cc2cc(ccc2S(=O)(=O)C2CC2)NC(=O)CCc2cc(ccc2C2CC2)[C@@H](Nc2ccc3c(N)ncc(F)c3c2)C1=O`, the values for the half-life in data set [1] and in data set [2] were 5 min and 26 min, respectively. Also, the 2PT in data set [7] stood at 26 µM. In [6], the Ki was 77 nM.
As to `CN1Cc2cc(ccc2S(=O)(=O)C2CC2)NC(=O)N(CC2CC2)CCc2cccc(c2)C(Nc2ccc3c(N)ncc(F)c3c2)C1=O` (racemic), the half-life came out at 12 min in data set [1] and 5 min in [2]. The Ki in data set [3] turned out to be 59 nM.
As to `CN1Cc2cc(ccc2S(=O)(=O)C2CC2)NC(=O)CCc2cc(ccc2OCC(F)F)[C@@H](Nc2ccc3c(N)ncc(F)c3c2)C1=O`, the half-life turned out to be 64 min in [1] and 32 min in data set [2]. In addition, the 2PT in data set [7] amounted to 15 µM. Also, the figures for the Ki (in [9]; on Kallikrein-1; in data set [6]) were 1200 nM, 140 nM and 27 nM, respectively. For the same molecule, the Papp in data set [8] turned out to be 8.8 ×10⁻⁶ cm/s.
For `CN1Cc2cc(ccc2S(=O)(=O)C2CC2)NC(=O)CCc2cccc(c2)[C@@H](Nc2ccc3c(N)nccc3c2)C1=O`, the Ki in [3] is less than 5 nM; in data set [6], 58 nM.
On to `CN1Cc2cc(ccc2S(=O)(=O)C2CC2)NC(=O)CCc2cc(ccc2O)[C@@H](Nc2ccc3c(N)ncc(F)c3c2)C1=O`, for which the 2PT in data set [7] stood at 14 µM. For the same molecule, the Ki in data set [6] was found to be 92 nM.
Consider `COc1ccc2cc1[C@H](C)CN(C)C(=O)Nc1ccc(S(=O)(=O)C3CC3)c(c1)CN(C)C(=O)C2Nc1ccc2c(N)nccc2c1` (mixture of isomers), for which the half-life in data set [1] and in [2] was 6 min in each case. The Ki in [3] turned out to be 47 nM.
For `CN1Cc2cc(ccc2S(=O)(=O)C2CC2)NC(=O)CCc2cc(ccc2OCC2CC2)[C@@H](Nc2ccc3c(N)ncc(F)c3c2)C1=O`, the half-life in [1] and in data set [2] was 23 min in each case. In data set [7], the 2PT amounted to 29 µM. Besides, the Ki in data set [6] worked out at 26 nM.
As to `COc1ccc2cc1[C@@H](C)CN(C)C(=O)Nc1ccc(S(=O)(=O)C3CC3)c(c1)CN(C)C(=O)[C@@H]2Nc1ccc2c(N)ncc(F)c2c1`, the half-life in data set [1] and in [2] was 4 min in each case. The values for the Ki in data set [3] and in data set [6] were less than 5 nM and 3.8 nM, respectively.
`CN1Cc2cc(ccc2S(=O)(=O)C2CC2)NC(=O)OCc2cccc(c2)[C@@H](Nc2ccc3c(N)nccc3c2)C1=O`: the Ki in [3] came to 260 nM.
Turning to `C[C@@H]1CC(=O)Nc2ccc(S(=O)(=O)C3CC3)c(c2)CN(C)C(=O)[C@H](Nc2ccc3c(N)ncc(F)c3c2)c2ccc(OCC(F)F)c1c2`, the half-life in [1] was found to be 39 min; in data set [2], 31 min. In data set [7], the 2PT amounted to 3.5 µM. Besides, the Ki in data set [9] was determined as 39 nM; at Kallikrein-1, 9.4 nM; in data set [6] it was 0.24 nM.
For `CN1Cc2cc(ccc2S(=O)(=O)C2CC2)NC(=O)N(CC2CCC2)CCc2cccc(c2)C(Nc2ccc3c(N)ncc(F)c3c2)C1=O` (racemic), the Ki in [3] was 150 nM.
Still for that read-out and setting: the result for `CN1Cc2cc(ccc2S(=O)(=O)C2CC2)NC(=O)NCCc2cccc(c2)[C@@H](Nc2ccc3c(N)ncc(F)c3c2)C1=O` reads 17 nM.
